Measurements taken from ChEMBL document CHEMBL4177758, “Rational Drug Design of Topically Administered Caspase 1 Inhibitors for the Treatment of Inflammatory Acne” (J Med Chem, 2018).

Tests used:
[1] = Lipophilicity, log D of the compound at pH 6.5 by chromatographic method; format: physicochemical; conditions: buffer
Method in brief: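 Chromatographic lipophilicity at pH 6.5, converted to ChromLogD = CHI × 0.0857 − 2.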

Caspase-5 = molecular target: T1, Caspase-5 (Homo sapiens, UniProt P51878); assay: Inhibition of human recombinant caspase-5 using AC-WEHD-AMC as substrate at Km after 20 mins by fluorescence assay
T1 sequence (P51878 whole entry): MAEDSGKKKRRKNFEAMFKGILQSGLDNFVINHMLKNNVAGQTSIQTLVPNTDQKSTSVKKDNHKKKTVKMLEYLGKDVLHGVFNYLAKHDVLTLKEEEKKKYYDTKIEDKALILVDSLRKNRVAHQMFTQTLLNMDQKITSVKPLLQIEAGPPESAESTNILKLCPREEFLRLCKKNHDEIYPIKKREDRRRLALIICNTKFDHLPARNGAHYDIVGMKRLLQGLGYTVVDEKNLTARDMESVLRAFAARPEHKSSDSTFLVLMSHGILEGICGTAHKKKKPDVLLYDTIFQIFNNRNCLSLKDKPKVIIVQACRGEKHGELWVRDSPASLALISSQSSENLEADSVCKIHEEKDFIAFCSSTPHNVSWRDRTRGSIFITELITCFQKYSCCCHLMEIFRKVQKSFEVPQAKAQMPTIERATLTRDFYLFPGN
Method in brief: (§1)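 Human recombinant caspases in pH 7.4 HEPES buffer (100 mM NaCl, 0.1% CHAPS, 1 mM EDTA, 10% glycerol, 10 mM DTT), each with its own AMC substrate at a final concentration equal to its Km. Compounds tested at 10 000–0.04 nM in 1% DMSO. Enzyme level is set to convert under 20% of substrate in 20 min, or 2 h depending on activity, at room temperature. AMC read at 340/450 nm; IC50 from a four-parameter logistic fit.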

Caspase-3 = molecular target: T2, Caspase-3 (Homo sapiens, UniProt P42574); assay: Inhibition of human recombinant caspase-3 using Ac-DEVD-AMC as substrate at Km after 20 mins by fluorescence assay; method in brief: as §1
T2 sequence (P42574 whole entry): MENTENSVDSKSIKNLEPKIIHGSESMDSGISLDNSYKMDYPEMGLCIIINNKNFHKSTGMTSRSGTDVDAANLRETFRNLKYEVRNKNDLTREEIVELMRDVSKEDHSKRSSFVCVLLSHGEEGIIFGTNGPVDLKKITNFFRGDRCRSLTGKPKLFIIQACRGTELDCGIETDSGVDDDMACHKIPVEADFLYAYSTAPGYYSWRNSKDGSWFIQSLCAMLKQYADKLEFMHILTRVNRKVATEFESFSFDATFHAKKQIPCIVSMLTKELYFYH

Caspase-1 [2] = molecular target: T3, Caspase-1 (Homo sapiens, UniProt P29466); assay: Inhibition of caspase-1 in human THP1 cells assessed as decrease in LPS-induced IL-1beta secretion after overnight incubation by sandwich immunoassay; format: cell-based
T3 sequence (P29466 whole entry): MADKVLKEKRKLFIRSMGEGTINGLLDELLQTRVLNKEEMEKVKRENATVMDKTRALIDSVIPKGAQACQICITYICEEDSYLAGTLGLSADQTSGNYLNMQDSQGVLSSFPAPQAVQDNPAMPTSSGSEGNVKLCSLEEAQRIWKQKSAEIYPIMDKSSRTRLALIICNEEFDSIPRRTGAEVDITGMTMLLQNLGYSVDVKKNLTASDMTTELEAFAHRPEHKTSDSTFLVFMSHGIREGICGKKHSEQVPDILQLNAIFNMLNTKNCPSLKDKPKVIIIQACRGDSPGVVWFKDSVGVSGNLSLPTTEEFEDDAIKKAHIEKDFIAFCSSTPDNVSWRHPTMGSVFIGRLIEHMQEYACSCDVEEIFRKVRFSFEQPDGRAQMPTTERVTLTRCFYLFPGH

[3] = Cmax in mouse plasma at 0.1 umol/cm'2 administered topically; conditions: topical or ocular
Method in brief: (§2)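 Mouse PK after one topical application of 0.1 μmol/cm², given as a 10 mM solution in PG/EtOH 3/7. Cmax is reported in μM for dermis and for plasma.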

[4] = Chemical stability in 96% ethanol assessed as parent compound recovery at 23 degC after 3 months; format: physicochemical; conditions: read-out: Drug recovery
Method in brief: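 Compounds bearing the aspartyl aldehyde warhead are held in 96% ethanol at 23 °C and assayed as percent of parent compound recovered. Readings taken after 4 weeks are projected to 12 weeks with best-fit kinetic-order equations. Tautomers and potential stereoisomers are counted as parent.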

Caspase-6 = molecular target: T4, Caspase-6 (Homo sapiens, UniProt P55212); assay: Inhibition of human recombinant caspase-6 using Ac-VEID-AMC as substrate at Km after 20 mins by fluorescence assay; method in brief: as §1
T4 sequence (P55212 whole entry): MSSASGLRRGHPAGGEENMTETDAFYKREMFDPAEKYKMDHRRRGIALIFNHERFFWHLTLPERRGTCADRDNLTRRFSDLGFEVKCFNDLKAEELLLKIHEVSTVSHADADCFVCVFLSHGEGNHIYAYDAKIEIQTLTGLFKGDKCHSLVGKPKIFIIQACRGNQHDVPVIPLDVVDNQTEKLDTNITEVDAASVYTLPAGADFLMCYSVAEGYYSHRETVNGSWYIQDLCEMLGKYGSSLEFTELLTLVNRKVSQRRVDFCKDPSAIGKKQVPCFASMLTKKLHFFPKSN

Caspase-1 [5] = molecular target: T3, Caspase-1; assay: Inhibition of caspase-1 in human monocyte-derived macrophages assessed as decrease in LPS-induced IL-1beta secretion after 24 hrs by sandwich immunoassay
Method in brief: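 Cryopreserved human peripheral blood monocytes are cultured 10 days at 37 °C in RPMI with 10% heat-inactivated FBS and 100 ng/mL GM-CSF to give M1 macrophages. Cells are then stimulated with LPS 10 µg/mL plus IFNγ 20 ng/mL and treated with compound serial dilutions (10000–0.04 nM, 0.1% DMSO).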

Caspase-8 = Caspase-8 (Homo sapiens, UniProt Q14790); assay: Inhibition of human recombinant caspase-8 using Ac-IETD-AMC as substrate at Km after 20 mins by fluorescence assay; method in brief: as §1
Caspase-8, sequence (Q14790 217-374 limits assumed): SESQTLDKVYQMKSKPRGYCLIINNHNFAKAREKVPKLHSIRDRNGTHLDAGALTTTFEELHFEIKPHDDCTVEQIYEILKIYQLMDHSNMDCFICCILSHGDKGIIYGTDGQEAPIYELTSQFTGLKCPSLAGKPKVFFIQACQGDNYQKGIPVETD
Caspase-8, sequence (Q14790 385-479 limits assumed): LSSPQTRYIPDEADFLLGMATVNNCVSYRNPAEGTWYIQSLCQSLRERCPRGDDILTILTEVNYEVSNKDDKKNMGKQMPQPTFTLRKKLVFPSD

[6] = Phototoxicity in NHEK assessed as decrease in cell viability after 24 hrs in presence of UV light by neutral red uptake assay; conditions: human
Method in brief: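 Keratinocyte neutral red uptake assay adapted from the OECD 432 3T3 NRU test. Cells are irradiated with a simulated daily UV dose of 6 J/cm², and viability is read after 24 h exposure to compound.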

[7] = Drug uptake in human dermis at 0.2 umol/cm'2 administered topically; format: ADME, tissue-based; conditions: topical_or_ocular, read-out: Drug uptake
Method in brief: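 Cryogenically preserved human skin explant given one topical application of 0.2 μmol/cm² from a 40 mM PG/EtOH 3/7 solution. Dermis concentration is reported in μM.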

Caspase-7 = molecular target: T5, Caspase-7 (Homo sapiens, UniProt P55210); assay: Inhibition of human recombinant caspase-7 using Ac-DEVD-AMC as substrate at Km after 20 mins by fluorescence assay; method in brief: as §1
T5 sequence (P55210 whole entry): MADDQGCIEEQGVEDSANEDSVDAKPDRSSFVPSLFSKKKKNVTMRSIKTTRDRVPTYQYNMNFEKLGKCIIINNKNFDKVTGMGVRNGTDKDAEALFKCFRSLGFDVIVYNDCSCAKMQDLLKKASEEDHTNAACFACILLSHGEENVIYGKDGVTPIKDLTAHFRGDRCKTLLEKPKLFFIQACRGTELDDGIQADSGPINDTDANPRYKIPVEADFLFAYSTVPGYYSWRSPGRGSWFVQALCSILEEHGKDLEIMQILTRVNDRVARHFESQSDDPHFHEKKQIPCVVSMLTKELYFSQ

[8] = Cmax in mouse dermis at 0.1 umol/cm'2 administered topically; format: ADME, tissue-based; conditions: topical or ocular; method in brief: as §2
[9] = Intrinsic clearance in human hepatocytes assessed per 10^6 cells; format: ADME, cell-based, Hepatocyte; conditions: read-out: CLH
Caspase-1 [10] = molecular target: T3, Caspase-1; assay: Inhibition of human recombinant caspase-1 using AC-WEHD-AMC as substrate at Km after 20 mins by fluorescence assay; conditions: read-out: IC50

chromatographic logD [1]: 3.7 | IC50 (Caspase-5): 2980 nM | IC50 (Caspase-3): > 10000 nM | IC50 (Caspase-1 [2]): 38 nM | Cmax [3]: 0.0013 µM | remaining at 2191.5 h [4]: 100% | IC50 (Caspase-6): > 10000 nM | IC50 (Caspase-1 [5]): 160 nM | IC50 (Caspase-8): > 10000 nM | concentration [7]: 4.5 µM | IC50 (Caspase-7): > 10000 nM | Cmax [8]: 4.2 µM | hepatocyte CLint [9]: 9.8 µL/min/1e6 cells | IC50 (Caspase-1 [10]): 9.8 nM
SMILES: Cc1cc(Nc2ccc3ccccc3c2)ccc1C(=O)Nc1cn(C(C)C)c(=O)n(C2(C(=O)N[C@H]3CC(=O)OC3O)CC2)c1=O (stereo not given in full)
Activity [6]: Non-Toxic
